Measurements taken from article PMC5754937 (Indian Journal of Pharmacology, 2017).
Structures can show the parent of a compound that is named as a salt.

Legend:
[1] = Metabolic stability in pooled mouse liver microsomes; format: in vitro ADME
In short: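 Microsomes pooled from ~100 B6C3F1 mice (9–10 weeks old). Triplicate incubations: 25 μM test compound with 0.25 mg/mL protein in 50 mM phosphate (pH 7.4), 0.1% DMSO, preincubated 5 min at 37°C, then started with 1 mM NADPH. Samples taken at 0–60 min and quenched in ice-cold 10% perchloric acid with internal standard. LC-MS/MS peak-area ratios used; t½ from substrate disappearance. No-NADPH and heat-inactivated controls included.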

Caco-2 cell monolayers = test: Caco-2 bidirectional permeability assay; format: in vitro ADME; details: A-to-B and B-to-A
[2] = In vivo pharmacokinetics in male BALB/c mice
Visceral leishmaniasis = details: cited from earlier work

Stability in mouse liver microsomes (in words) [1]: unstable
Caco-2 permeability (in words) (Caco-2 cell monolayers): negligible permeability
Caco-2 permeability (in words) (Caco-2 cell monolayers; listed as Paromomycin): low permeability
Plasma clearance as % of hepatic (liver) blood flow ([2]; IV, mice): < 10%
clearance ([2]; male, BALB/c, mouse, plasma, iv, 15 mg/kg, CL, normal saline): 8 mL/min/kg
SMILES: NC[C@@H]1O[C@H](O[C@H]2[C@@H](O)[C@H](O[C@@H]3[C@@H](O)[C@H](N)C[C@H](N)[C@H]3O[C@H]3O[C@H](CO)[C@@H](O)[C@H](O)[C@H]3N)O[C@@H]2CO)[C@H](N)[C@@H](O)[C@@H]1O [paromomycin, Paromomycin sulfate]
Cure rate (Visceral leishmaniasis; after 6 months, treatment with paromomycin i.m.): About 95%
Toxicity (in words) (Visceral leishmaniasis; i.m. route): no nephrotoxicity and reversible ototoxicity
